Experimental data of several laboratories.
Lines come from different studies, so protocols differ.
Target: Inhibitor of nuclear factor kappa-B kinase subunit beta (IKBKB, Homo sapiens, UniProt O14920)

O=C(O)[C@H]1[C@H](Cn2nnc3ccccc3c2=O)CC[C@@H]1C(=O)c1ccc(OCCC2CCOCC2)cc1
remaining binding (cell-free assay; competition with immobilised ligand; 1 µM): 100%

CC(C)(C)c1nc(-c2cccc(NS(=O)(=O)c3c(F)cccc3F)c2F)c(-c2ccnc(N)n2)s1
remaining activity (enzyme activity; inhibitor; radiometric; 1 µM): 94%

C[C@@H]1CN(c2cc(-c3nn(C)c4ccc(OC5(C)CC5)cc34)ncn2)C[C@H](C)O1
remaining binding (cell-free assay; competition with immobilised ligand; 1 µM): 76%

Cn1c2c(c3ccc(Cl)c(Cl)c31)C(C#N)C1(CCCC1)NC2=O (centres unmarked)
ΔTm (thermal stability; DSF; 10 µM): -0.7 °C

COc1ccc2c(c1)O[C@@H](c1ccc(OC)c(OC)c1)C[C@H]2NC(=O)C1(c2ccc3c(c2)OC(F)(F)O3)CC1
remaining binding (cell-free assay; competition with immobilised ligand; 1 µM): 95%

Cn1c2c(c3ccc(Cl)c(Cl)c31)C(C#N)C1(CCNCC1)NC2=O (racemic)
ΔTm (thermal stability; DSF; 10 µM): 0.6 °C

CC/C(=N\NC(=O)NCc1cccc(O)c1)c1ccc(O)c(C)c1O
inhibition (enzyme activity; inhibitor; 0.1 µM): -0.9%

Cc1ccc(C(=O)Nc2ccc(CN3CCN(C)CC3)c(C(F)(F)F)c2)cc1C#Cc1cnc2cccnn12
remaining activity (enzyme activity; inhibitor; 23.5 nM): 37%

CCCOc1ccc(OC)c(F)c1C(=O)c1ccc(C(=O)N[C@@H]2CNC[C@H]2NC(=O)c2ccc3[nH]ncc3c2)cc1
remaining activity (enzyme activity; inhibitor; 10 µM): 62%

CN(c1ccnc(CNc2nc(Nc3ccc4c(c3)CC(=O)N4)ncc2C(F)(F)F)n1)S(C)(=O)=O
remaining binding (cell-free assay; competition with immobilised ligand; 1 µM): 78%

CCN(CC)CCNC(=O)c1c(C)[nH]c(/C=C2\C(=O)Nc3ccc(F)cc32)c1C
inhibition (enzyme activity; inhibitor; 0.3 µM): -1%

O=C(Nc1cnn(-c2csc(C(=O)NC3COC3)c2)c1)Nc1ccccc1Cl
remaining activity (enzyme activity; inhibitor; 5 µM): 95.6%

O=c1c2ccccc2[nH]c(=S)n1CCN1CCC(=C(c2ccc(F)cc2)c2ccc(F)cc2)CC1
remaining activity (enzyme activity; inhibitor; 0.5 µM): 99.5%

CCS(=O)(=O)c1cc2cc(C[C@@](O)(CC(C)(C)c3ccc(F)cc3C(N)=O)C(F)(F)F)[nH]c2cn1
remaining binding (cell-free assay; competition with immobilised ligand; 1 µM): 83%

COc1cc(Nc2cnc(C#N)c(O[C@H](C)CN(C)C)n2)ncc1-c1cnn(C)c1
remaining activity (enzyme activity; inhibitor; radiometric; 1 µM): 96%

FC(F)c1nc2ccccc2n1-c1nc(N2CCOCC2)nc(N2CCOCC2)n1
remaining activity (enzyme activity; inhibitor; 10 µM): 94%

Cc1sc(C(=O)NC2COC2)cc1-n1cc(NC(=O)Nc2c(F)cccc2Cl)cn1
remaining activity (enzyme activity; inhibitor; 10 µM): 86.8%

Cn1c2c(Cl)c(Cl)ccc2c2cc(N)[nH]c(=O)c21
ΔTm (thermal stability; DSF; 10 µM): -0.6 °C

CCCCNc1ncc2c(-c3ccc(F)cc3)nn(C[C@H]3CC[C@H](N)CC3)c2n1
inhibition (target engagement in cells; inhibitor; chemoproteomics; 20 mM): -14.9%

CNC(=O)c1cc(Oc2ccc(NC(=O)Nc3ccc(Cl)c(C(F)(F)F)c3)cc2)ccn1
inhibition (enzyme activity; inhibitor; 0.3 µM): -5%

Clc1ccc(Nc2nnc(Cc3ccncc3)c3ccccc23)cc1
remaining signal (cell-free assay; 0.5 µM): 85.6%

COc1cccc2c(NCc3ccccc3)nc(-n3c(N)nc4ccccc43)nc12
inhibition (target engagement in cells; inhibitor; chemoproteomics; 20 mM): -13.4%

Cc1ccc(Nc2nccc(N(C)c3ccc4c(C)n(C)nc4c3)n2)cc1S(N)(=O)=O
inhibition (enzyme activity; inhibitor; 0.3 µM): 3%

N#CC1(c2ccccn2)CCN(Cc2cc(C(=O)N3CCCC3)c(=O)n3ccccc23)CC1
remaining binding (cell-free assay; competition with immobilised ligand; 1 µM): 99%

Cc1ccc(NC(=O)c2ccc(C)c(C(F)(F)F)c2)cc1C#Cc1nn(C2CCC(O)CC2)c2ncnc(N)c12 (centres unmarked)
remaining signal (cell-free assay; 10 µM): 33%

COc1cc(Cl)c(C(=O)N[C@@H](CN[C@H]2CC[C@@H](N)CC2)Cc2ccc(C#N)cc2)cc1-c1ccc(CN[C@H](C)c2ccc(C)cc2)o1
remaining activity (enzyme activity; inhibitor; 1 µM): 88%

CCN(CC)CCNC(=O)c1c(C)[nH]c(/C=C2\C(=O)Nc3ccc(Cl)cc32)c1C
remaining activity (enzyme activity; inhibitor; 0.5 µM): 101%

Nc1nc(NC2CCCCC2)sc1C(=O)c1ccccc1
remaining activity (enzyme activity; inhibitor; 10 µM): 70%

CCN1CCC2(CC1)NC(=O)c1c(c3ccc(Cl)c(Cl)c3n1C)C2C#N (racemic)
ΔTm (thermal stability; DSF; 10 µM): 0 °C

Cc1cc(NC(=O)c2cccc3cc(-c4cccc5[nH]nc(N)c45)ccc23)ccc1F
activity vs control (enzyme activity; inhibitor; 0.1 µM): 106%

CC1=C(C#N)[C@@H](c2ccc3[nH]nc(C)c3c2)C(C#N)=C(c2ccc(Cl)cc2)N1
remaining binding (cell-free assay; competition with immobilised ligand; 1 µM): 100%

Cc1ccc(C(=O)NCc2ccsc2)cc1C#Cc1cn(C(C)C)c2ncnc(N)c12
activity vs control (enzyme activity; inhibitor; 1 µM): 108%

CN(c1ncccc1CNc1nc(Nc2ccc3c(c2)CC(=O)N3)ncc1C(F)(F)F)S(C)(=O)=O
inhibition (enzyme activity; inhibitor; 1 µM): 12.7%

O=C1Nc2ccc(Cl)cc2C1=Cc1cc(Cl)c(O)c(Cl)c1
remaining signal (cell-free assay; 0.5 µM): 93.6%

FC(F)(F)Oc1cccc(-c2cnc3ccc(-c4ccncc4)nn23)c1
activity vs control (enzyme activity; inhibitor; radiometric; 1 µM): 94%

CCC1(CC)NC(=O)c2c(c3ccc(Cl)c(Cl)c3n2C)C1C#N (centres unmarked)
ΔTm (thermal stability; DSF; 10 µM): 0.1 °C

NS(=O)(=O)c1cc(NC(=O)Cc2ccccc2)ccc1Oc1cccc(Cl)c1
remaining binding (cell-free assay; competition with immobilised ligand; 1 µM): 91%

CN(C)C1CCN(CC#Cc2nn(C3CCCC3)c3nc(NCc4ccccc4)ncc23)C1 (centres unmarked)
inhibition (enzyme activity; inhibitor; FRET; 10 µM): 2%

O=C1NC(=O)c2cc(Nc3ccc(F)cc3)c(Nc3ccc(F)cc3)cc21
remaining signal (cell-free assay; 0.5 µM): 95.6%

COc1cc2ncnc(Nc3ccc(Oc4ccccc4)cc3C)c2cc1OC
inhibition (enzyme activity; inhibitor; 1 µM): 1%

O=C(CSc1nc2nccnc2c(=O)n1CCc1ccccc1)Nc1nccs1
inhibition (enzyme activity; inhibitor; 10 µM): 12%
